Measured values reported in ChEMBL document CHEMBL1671788, “Discovery, synthesis, and structure-activity relationship development of a series of N-(4-acetamido)phenylpicolinamides as positive allosteric modulators of metabotropic glutamate receptor 4 (mGlu(4)) with CNS exposure in rats” (J Med Chem, 2011).

Target: Metabotropic glutamate receptor 4 (Rattus norvegicus) (UniProt P31423)
Experiment: Positive allosteric modulation of rat mGluR4 expressed in CHO cells coexpressing Gqi5 assessed as potentiation of glutamate-induced calcium mobilization
Assay type: functional, cell-based
Details: not given; call rule not given here

Metabotropic glutamate receptor 4 (Rattus norvegicus), sequence (P31423 whole entry): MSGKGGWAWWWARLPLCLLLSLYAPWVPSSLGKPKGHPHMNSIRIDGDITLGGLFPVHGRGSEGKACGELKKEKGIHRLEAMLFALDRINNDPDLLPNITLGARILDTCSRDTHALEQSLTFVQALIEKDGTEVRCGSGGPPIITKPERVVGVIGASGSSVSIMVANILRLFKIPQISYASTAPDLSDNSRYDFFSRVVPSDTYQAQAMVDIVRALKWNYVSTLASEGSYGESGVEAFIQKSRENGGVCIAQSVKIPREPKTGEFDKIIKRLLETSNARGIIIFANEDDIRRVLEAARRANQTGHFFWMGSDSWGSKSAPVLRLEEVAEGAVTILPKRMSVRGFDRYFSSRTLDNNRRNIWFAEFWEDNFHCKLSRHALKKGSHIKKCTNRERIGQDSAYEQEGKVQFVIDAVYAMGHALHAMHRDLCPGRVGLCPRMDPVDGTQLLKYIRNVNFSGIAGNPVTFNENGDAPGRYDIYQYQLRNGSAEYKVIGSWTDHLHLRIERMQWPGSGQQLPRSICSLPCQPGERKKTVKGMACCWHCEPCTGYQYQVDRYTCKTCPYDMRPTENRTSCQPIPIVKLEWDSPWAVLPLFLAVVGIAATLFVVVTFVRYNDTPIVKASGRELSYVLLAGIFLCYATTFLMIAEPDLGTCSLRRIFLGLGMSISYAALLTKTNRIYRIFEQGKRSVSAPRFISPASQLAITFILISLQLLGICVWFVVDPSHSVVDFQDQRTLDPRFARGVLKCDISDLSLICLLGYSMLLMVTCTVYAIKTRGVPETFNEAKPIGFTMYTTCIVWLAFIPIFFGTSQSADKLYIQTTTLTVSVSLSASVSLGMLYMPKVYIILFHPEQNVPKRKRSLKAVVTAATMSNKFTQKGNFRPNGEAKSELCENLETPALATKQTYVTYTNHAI

Row | Structure (SMILES) | fold change (FC)
1 | COc1cc(NC(=O)c2nccs2)ccc1NC(=O)c1ccccc1Cl | 32.2
2 | O=C(Nc1ccc(NC(=O)c2ccc(F)cc2Cl)c(Cl)c1)c1ccccn1 | 6.7
3 | O=C(Nc1ccc(NC(=O)c2ccccc2Cl)c(F)c1)c1ccccn1 | 4.6
4 | COc1ccccc1C(=O)n1ccc2cc(NC(=O)c3ccccn3)ccc21 | 5.9
5 | O=C(Nc1ccc(NC(=O)c2nccs2)c(Cl)c1)c1ccccn1 | 6

Target: T1, Metabotropic glutamate receptor 4 (Homo sapiens, UniProt Q14833)
T1 sequence (Q14833 whole entry): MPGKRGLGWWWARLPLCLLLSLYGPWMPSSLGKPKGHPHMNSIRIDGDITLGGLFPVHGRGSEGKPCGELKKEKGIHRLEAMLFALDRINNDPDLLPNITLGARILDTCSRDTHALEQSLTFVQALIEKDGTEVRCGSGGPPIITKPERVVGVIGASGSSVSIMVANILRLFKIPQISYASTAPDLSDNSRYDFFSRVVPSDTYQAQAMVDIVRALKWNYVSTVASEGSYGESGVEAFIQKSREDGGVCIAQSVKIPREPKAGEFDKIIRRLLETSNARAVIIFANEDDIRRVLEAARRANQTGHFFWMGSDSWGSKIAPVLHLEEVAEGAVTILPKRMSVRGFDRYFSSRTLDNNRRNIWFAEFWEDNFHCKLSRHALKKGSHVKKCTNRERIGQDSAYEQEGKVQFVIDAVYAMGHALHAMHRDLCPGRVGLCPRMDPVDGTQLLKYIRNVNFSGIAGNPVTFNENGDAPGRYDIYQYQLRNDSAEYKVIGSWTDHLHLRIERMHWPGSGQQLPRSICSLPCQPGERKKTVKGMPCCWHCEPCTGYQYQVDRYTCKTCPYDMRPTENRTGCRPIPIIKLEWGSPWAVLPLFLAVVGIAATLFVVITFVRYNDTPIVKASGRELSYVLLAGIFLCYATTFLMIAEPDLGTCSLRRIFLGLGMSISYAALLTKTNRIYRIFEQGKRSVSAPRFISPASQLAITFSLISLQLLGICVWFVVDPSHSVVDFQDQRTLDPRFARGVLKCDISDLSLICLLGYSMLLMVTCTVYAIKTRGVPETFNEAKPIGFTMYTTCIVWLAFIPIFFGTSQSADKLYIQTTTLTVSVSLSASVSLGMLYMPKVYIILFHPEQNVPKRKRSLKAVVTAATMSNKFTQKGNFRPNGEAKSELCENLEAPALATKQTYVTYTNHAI
Experiment: Positive allosteric modulation of human mGluR4 expressed in CHO cells coexpressing Gqi5 assessed as calcium mobilization relative to PHCCC
Assay type: functional, cell-based
Details: not given
Outline: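 CHO cells stably expressing human mGlu4 with Gqi5 were plated at 30,000 cells/well and grown overnight. Cells were loaded with 1 µM Fluo-4 AM for 45 min at 37 °C in HBSS/HEPES/2.5 mM probenecid buffer. […] Ca2+ fluorescence was read (ex 470, em 540 nm). Curves were fitted with a four-parameter logistic; ≥3 independent runs in triplicate.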

Row | Structure (SMILES) | Activity
6 | O=C(Nc1ccc(NC(=O)c2ccccc2Cl)cc1)c1ccccn1 | 33.6%
7 | O=C(Nc1ccc(NC(=O)c2ccc(-c3ccccc3)o2)c(Cl)c1)c1ccccn1 | 24.9%
8 | O=C(Nc1ccc(NC(=O)c2cccs2)c(Cl)c1)c1ccccn1 | 57.8%
9 | COc1cc(NC(=O)c2cccs2)ccc1NC(=O)c1ccccc1Cl | 63.4%
10 | COc1cc(NC(=O)c2cnccn2)ccc1NC(=O)c1ccccc1Cl | 74.3%
11 | O=C(Nc1ccc2c(ccn2C(=O)c2ccc(F)cc2Cl)c1)c1ccccn1 | 71.7%
12 | COc1cc(NC(=O)c2nccs2)ccc1NC(=O)c1ccccc1Cl | 77.6%
13 | O=C(Nc1ccc(NC(=O)c2cncs2)c(Cl)c1)c1ccccn1 | 86.7%
14 | COc1cc(NC(=O)c2cscn2)ccc1NC(=O)c1ccccc1Cl | 86.8%
15 | O=C(Nc1ccc(NC(=O)c2ccc(F)cc2Cl)c(Cl)c1)c1ccccn1 | 61.1%
16 | O=C(Nc1ccc(NC(=O)c2ccccn2)cc1Cl)c1ccccc1 | 37.9%
17 | COc1cc(NC(=O)c2ccco2)ccc1NC(=O)c1ccccc1Cl | 62.7%
18 | COc1cc(NC(=O)c2ccncn2)ccc1NC(=O)c1ccccc1Cl | 77.9%
19 | O=C(Nc1ccc(NC(=O)c2ccccc2Cl)c(F)c1)c1ccccn1 | 59.7%
20 | O=C(Nc1ccc(NC(=O)C2CCCCC2)c(Cl)c1)c1ccccn1 | 59.2%
21 | Cn1c(C(=O)Nc2ccc(NC(=O)c3ccccn3)cc2Cl)cc2ccccc21 | 49.9%
22 | COc1cc(NC(=O)c2ccc(Br)o2)ccc1NC(=O)c1ccccc1Cl | 87%
23 | COc1ccccc1C(=O)Nc1ccc(NC(=O)c2ccccn2)cc1Cl | 16.4%
24 | COc1cc(NC(=O)c2ccc(-c3ccccc3)o2)ccc1NC(=O)c1ccccc1Cl | 16.3%
25 | O=C(Nc1ccc(NC(=O)c2ccccc2Cl)c(C(F)(F)F)c1)c1ccccn1 | 69.5%
26 | O=C(Nc1ccc2c(ccn2C(=O)c2ccccn2)c1)c1ccccc1Cl | 21.1%
27 | CC(C)C(=O)Nc1ccc(NC(=O)c2ccccn2)cc1Cl | 60%
28 | COc1cc(NC(=O)C2CCCCC2)ccc1NC(=O)c1ccccc1Cl | 26.9%
29 | COc1ccccc1C(=O)n1ccc2cc(NC(=O)c3ccccn3)ccc21 | 91.3%
30 | O=C(Nc1ccc(NC(=O)c2ccccc2F)c(Cl)c1)c1ccccn1 | 34.5%
31 | O=C(Nc1ccc(NC(=O)c2ccc(F)cc2F)c(Cl)c1)c1ccccn1 | 24.6%
32 | O=C(Nc1ccc(NC(=O)c2nccs2)c(Cl)c1)c1ccccn1 | 61.5%
33 | O=C(Nc1ccc(NC(=O)c2ccccn2)cc1Cl)c1cc(Cl)cc(Cl)c1 | 37.4%
34 | COc1cc(NC(=O)C2CCCO2)ccc1NC(=O)c1ccccc1Cl (stereo not given) | 21.3%

Target: Metabotropic glutamate receptor 4 (Rattus norvegicus) (UniProt P31423)
Experiment: Positive allosteric modulation of rat mGluR4 expressed in CHO cells coexpressing Gqi5 assessed as calcium mobilization relative to PHCCC
Assay type: functional, cell-based
Details: not given

Row | Structure (SMILES) | Activity
35 | O=C(Nc1ccc(NC(=O)c2ccccc2Cl)cc1)c1ccccn1 | 49.6%
36 | O=C(Nc1ccc(NC(=O)c2ccc(-c3ccccc3)o2)c(Cl)c1)c1ccccn1 | 45.6%
37 | O=C(Nc1ccc(NC(=O)c2cccs2)c(Cl)c1)c1ccccn1 | 93.8%
38 | COc1cc(NC(=O)c2cccs2)ccc1NC(=O)c1ccccc1Cl | 96.7%
39 | COc1cc(NC(=O)c2cnccn2)ccc1NC(=O)c1ccccc1Cl | 112%
40 | O=C(Nc1ccc2c(ccn2C(=O)c2ccc(F)cc2Cl)c1)c1ccccn1 | 104%
41 | COc1cc(NC(=O)c2nccs2)ccc1NC(=O)c1ccccc1Cl | 134%
42 | O=C(Nc1ccc(NC(=O)c2cncs2)c(Cl)c1)c1ccccn1 | 125%
43 | COc1cc(NC(=O)c2cscn2)ccc1NC(=O)c1ccccc1Cl | 132%
44 | O=C(Nc1ccc(NC(=O)c2ccc(F)cc2Cl)c(Cl)c1)c1ccccn1 | 119%
45 | O=C(Nc1ccc(NC(=O)c2ccccn2)cc1Cl)c1ccccc1 | 74.2%
46 | COc1cc(NC(=O)c2ccco2)ccc1NC(=O)c1ccccc1Cl | 122%
47 | COc1cc(NC(=O)c2ccncn2)ccc1NC(=O)c1ccccc1Cl | 133%
48 | O=C(Nc1ccc(NC(=O)c2ccccc2Cl)c(F)c1)c1ccccn1 | 91.4%
49 | O=C(Nc1ccc(NC(=O)C2CCCCC2)c(Cl)c1)c1ccccn1 | 106%
50 | Cn1c(C(=O)Nc2ccc(NC(=O)c3ccccn3)cc2Cl)cc2ccccc21 | 87.1%
51 | COc1cc(NC(=O)c2ccc(Br)o2)ccc1NC(=O)c1ccccc1Cl | 125%
52 | COc1ccccc1C(=O)Nc1ccc(NC(=O)c2ccccn2)cc1Cl | 19%
53 | COc1cc(NC(=O)c2ccc(-c3ccccc3)o2)ccc1NC(=O)c1ccccc1Cl | 16.3%
54 | O=C(Nc1ccc(NC(=O)c2ccccc2Cl)c(C(F)(F)F)c1)c1ccccn1 | 102%
55 | O=C(Nc1ccc2c(ccn2C(=O)c2ccccn2)c1)c1ccccc1Cl | 17.6%
56 | CC(C)C(=O)Nc1ccc(NC(=O)c2ccccn2)cc1Cl | 109%
57 | COc1cc(NC(=O)C2CCCCC2)ccc1NC(=O)c1ccccc1Cl | 43.2%
58 | COc1ccccc1C(=O)n1ccc2cc(NC(=O)c3ccccn3)ccc21 | 107%
59 | O=C(Nc1ccc(NC(=O)c2ccccc2F)c(Cl)c1)c1ccccn1 | 71.6%
60 | O=C(Nc1ccc(NC(=O)c2ccc(F)cc2F)c(Cl)c1)c1ccccn1 | 43.5%
61 | O=C(Nc1ccc(NC(=O)c2nccs2)c(Cl)c1)c1ccccn1 | 106%
62 | O=C(Nc1ccc(NC(=O)c2ccccn2)cc1Cl)c1cc(Cl)cc(Cl)c1 | 61%
63 | COc1cc(NC(=O)C2CCCO2)ccc1NC(=O)c1ccccc1Cl (stereo not given) | 27.1%

Target: T1, Metabotropic glutamate receptor 4
Experiment: Positive allosteric modulation of human mGluR4 expressed in CHO cells coexpressing Gqi5 assessed as calcium mobilization
Assay type: functional, cell-based
Details: cho

Row | Structure (SMILES) | EC50
64 | O=C(Nc1ccc(NC(=O)c2ccc(-c3ccccc3)o2)c(Cl)c1)c1ccccn1 | Not Active
65 | COc1ccccc1C(=O)Nc1ccc(NC(=O)c2ccccn2)cc1Cl | Not Active
66 | COc1cc(NC(=O)c2ccc(-c3ccccc3)o2)ccc1NC(=O)c1ccccc1Cl | Not Active
67 | O=C(Nc1ccc2c(ccn2C(=O)c2ccccn2)c1)c1ccccc1Cl | Not Active
68 | O=C(Nc1ccc(NC(=O)c2ccc(F)cc2F)c(Cl)c1)c1ccccn1 | Not Active
69 | COc1cc(NC(=O)C2CCCO2)ccc1NC(=O)c1ccccc1Cl (stereo not given) | Not Active

Same assay, conditions: read-out: EC50

Row | Structure (SMILES) | EC50
70 | O=C(Nc1ccc(NC(=O)c2ccccc2Cl)cc1)c1ccccn1 | 1.61 µM
71 | O=C(Nc1ccc(NC(=O)c2cccs2)c(Cl)c1)c1ccccn1 | 1.04 µM
72 | COc1cc(NC(=O)c2cnccn2)ccc1NC(=O)c1ccccc1Cl | 1.78 µM
73 | O=C(Nc1ccc2c(ccn2C(=O)c2ccc(F)cc2Cl)c1)c1ccccn1 | 1.42 µM
74 | COc1cc(NC(=O)c2nccs2)ccc1NC(=O)c1ccccc1Cl | 0.627 µM
75 | O=C(Nc1ccc(NC(=O)c2cncs2)c(Cl)c1)c1ccccn1 | 2.18 µM
76 | COc1cc(NC(=O)c2cscn2)ccc1NC(=O)c1ccccc1Cl | 0.845 µM
77 | O=C(Nc1ccc(NC(=O)c2ccc(F)cc2Cl)c(Cl)c1)c1ccccn1 | 0.114 µM
78 | O=C(Nc1ccc(NC(=O)c2ccccn2)cc1Cl)c1ccccc1 | 0.361 µM
79 | COc1cc(NC(=O)c2ccco2)ccc1NC(=O)c1ccccc1Cl | 0.977 µM
80 | COc1cc(NC(=O)c2ccncn2)ccc1NC(=O)c1ccccc1Cl | 1.33 µM
81 | O=C(Nc1ccc(NC(=O)C2CCCCC2)c(Cl)c1)c1ccccn1 | 0.426 µM
82 | Cn1c(C(=O)Nc2ccc(NC(=O)c3ccccn3)cc2Cl)cc2ccccc21 | 4.72 µM
83 | COc1cc(NC(=O)c2ccc(Br)o2)ccc1NC(=O)c1ccccc1Cl | 1.44 µM
84 | O=C(Nc1ccc(NC(=O)c2ccccc2Cl)c(C(F)(F)F)c1)c1ccccn1 | 2.09 µM
85 | CC(C)C(=O)Nc1ccc(NC(=O)c2ccccn2)cc1Cl | 4.27 µM
86 | COc1cc(NC(=O)C2CCCCC2)ccc1NC(=O)c1ccccc1Cl | 1.12 µM
87 | COc1ccccc1C(=O)n1ccc2cc(NC(=O)c3ccccn3)ccc21 | 1.41 µM
88 | O=C(Nc1ccc(NC(=O)c2ccccc2F)c(Cl)c1)c1ccccn1 | 2.38 µM
89 | O=C(Nc1ccc(NC(=O)c2nccs2)c(Cl)c1)c1ccccn1 | 0.403 µM
90 | O=C(Nc1ccc(NC(=O)c2ccccn2)cc1Cl)c1cc(Cl)cc(Cl)c1 | 2.15 µM

Target: Metabotropic glutamate receptor 4 (Rattus norvegicus, UniProt P31423)
Sequence (P31423 whole entry): as the sequence (P31423 whole entry) above
Experiment: Positive allosteric modulation of rat mGluR4 expressed in CHO cells coexpressing Gqi5 assessed as calcium mobilization
Assay type: functional, cell-based
Details: cho

Row | Structure (SMILES) | EC50
91 | COc1ccccc1C(=O)Nc1ccc(NC(=O)c2ccccn2)cc1Cl | Not Active
92 | COc1cc(NC(=O)c2ccc(-c3ccccc3)o2)ccc1NC(=O)c1ccccc1Cl | Not Active
93 | O=C(Nc1ccc2c(ccn2C(=O)c2ccccn2)c1)c1ccccc1Cl | Not Active

Same assay, conditions: read-out: EC50

Row | Structure (SMILES) | EC50
94 | O=C(Nc1ccc(NC(=O)c2ccccc2Cl)cc1)c1ccccn1 | 2.26 µM
95 | O=C(Nc1ccc(NC(=O)c2ccc(-c3ccccc3)o2)c(Cl)c1)c1ccccn1 | 3.35 µM
96 | O=C(Nc1ccccc1)[C@]12C[C@H]1/C(=N\O)c1ccccc1O2 | 2.82 µM
97 | O=C(Nc1ccc(NC(=O)c2cccs2)c(Cl)c1)c1ccccn1 | 1.13 µM
98 | COc1cc(NC(=O)c2cnccn2)ccc1NC(=O)c1ccccc1Cl | 1.12 µM
99 | O=C(Nc1ccc2c(ccn2C(=O)c2ccc(F)cc2Cl)c1)c1ccccn1 | 1.66 µM
100 | COc1cc(NC(=O)c2nccs2)ccc1NC(=O)c1ccccc1Cl | 0.377 µM
101 | O=C(Nc1ccc(NC(=O)c2cncs2)c(Cl)c1)c1ccccn1 | 1.73 µM
102 | COc1cc(NC(=O)c2cscn2)ccc1NC(=O)c1ccccc1Cl | 0.753 µM
103 | O=C(Nc1ccc(NC(=O)c2ccc(F)cc2Cl)c(Cl)c1)c1ccccn1 | 0.169 µM
104 | O=C(Nc1ccc(NC(=O)c2ccccn2)cc1Cl)c1ccccc1 | 0.518 µM
105 | COc1cc(NC(=O)c2ccco2)ccc1NC(=O)c1ccccc1Cl | 1.01 µM
106 | COc1cc(NC(=O)c2ccncn2)ccc1NC(=O)c1ccccc1Cl | 0.894 µM
107 | O=C(Nc1ccc(NC(=O)C2CCCCC2)c(Cl)c1)c1ccccn1 | 0.592 µM
108 | Cn1c(C(=O)Nc2ccc(NC(=O)c3ccccn3)cc2Cl)cc2ccccc21 | 2.97 µM
109 | COc1cc(NC(=O)c2ccc(Br)o2)ccc1NC(=O)c1ccccc1Cl | 1 µM
110 | O=C(Nc1ccc(NC(=O)c2ccccc2Cl)c(C(F)(F)F)c1)c1ccccn1 | 2.36 µM
111 | CC(C)C(=O)Nc1ccc(NC(=O)c2ccccn2)cc1Cl | 4.82 µM
112 | COc1cc(NC(=O)C2CCCCC2)ccc1NC(=O)c1ccccc1Cl | 1.52 µM
113 | COc1ccccc1C(=O)n1ccc2cc(NC(=O)c3ccccn3)ccc21 | 1.34 µM
114 | O=C(Nc1ccc(NC(=O)c2ccccc2F)c(Cl)c1)c1ccccn1 | 4.39 µM
115 | O=C(Nc1ccc(NC(=O)c2ccc(F)cc2F)c(Cl)c1)c1ccccn1 | 2.1 µM
116 | O=C(Nc1ccc(NC(=O)c2nccs2)c(Cl)c1)c1ccccn1 | 0.533 µM
117 | O=C(Nc1ccc(NC(=O)c2ccccn2)cc1Cl)c1cc(Cl)cc(Cl)c1 | 2.34 µM
118 | COc1cc(NC(=O)C2CCCO2)ccc1NC(=O)c1ccccc1Cl (stereo not given) | > 10 µM

Tested on: not listed separately
Experiment: Plasma protein binding in Sprague-Dawley rat
Assay type: ADME, cell-free
Details: read-out: PPB
Outline: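 Equilibrium dialysis of compound spiked into rat plasma against 25 mM phosphate buffer, pH 7.4. Dialysis ran 4 h at 37 °C with shaking. Both chambers were matrix-matched, extracted with cold acetonitrile and quantified by LC/MS/MS. Triplicate within one plate.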

Row | Structure (SMILES) | fraction unbound
119 | COc1cc(NC(=O)c2nccs2)ccc1NC(=O)c1ccccc1Cl | < 0.005
120 | COc1ccccc1C(=O)n1ccc2cc(NC(=O)c3ccccn3)ccc21 | < 0.005
